Published values gathered from unrelated publications.
Each line is one published result; the experiments were not run side by side.
Target: Tyrosine-protein kinase Fgr (FGR, Homo sapiens, UniProt P09769)

Compound	test	setting	quantity	value
CC1(C)NC(=O)c2[nH]c3c(Cl)c(Cl)ccc3c2C1C#N (stereo not shown)	thermal stability, DSF	10 µM	ΔTm	0.2 °C
CS(=O)(=O)c1cc(C2(NC(=O)c3cncc4c3cnn4-c3ccc(F)cc3)CC2)ccn1	cell-free assay, competition with immobilised ligand	1 µM	remaining binding	100%
CCN1CCC2(CC1)NC(=O)c1c(c3ccc(Cl)c(Cl)c3n1C)C2C#N (racemic)	thermal stability, DSF	10 µM	ΔTm	-0.1 °C
COc1cc(Cl)c(C(=O)N[C@@H](CN[C@H]2CC[C@@H](N)CC2)Cc2ccc(C#N)cc2)cc1-c1ccc(CN[C@H](C)c2ccc(C)cc2)o1	enzyme activity, inhibitor	1 µM	remaining activity	87%
CC(C)(C)c1nc(-c2cccc(NS(=O)(=O)c3c(F)cccc3F)c2F)c(-c2ccnc(N)n2)s1	enzyme activity, inhibitor, radiometric	1 µM	remaining activity	60%
Cc1ccc(NC(=O)c2ccc(CN3CCN(C)CC3)cc2)cc1Nc1nc(-c2cccnc2)cs1	cell-free assay	0.5 µM	remaining signal	43.6%
CC(C)(O)[C@H]1CC[C@H](Nc2ccc3ncc(-c4cccc(C(F)(F)F)c4)n3n2)CC1	enzyme activity, inhibitor	1 µM	remaining activity	36.8%
Cn1c2c(Cl)c(Cl)ccc2c2cc(N)[nH]c(=O)c21	thermal stability, DSF	10 µM	ΔTm	0 °C
NS(=O)(=O)c1cc(NC(=O)Cc2ccccc2)ccc1Oc1cccc(Cl)c1	cell-free assay, competition with immobilised ligand	1 µM	remaining binding	100%
O=C(Nc1cnn(-c2csc(C(=O)NC3COC3)c2)c1)Nc1ccccc1Cl	enzyme activity, inhibitor	5 µM	remaining activity	90%
CN1CCC2(CC1)NC(=O)c1c(c3ccc(Cl)c(Cl)c3n1C)C2C#N (racemic)	thermal stability, DSF	10 µM	ΔTm	0.1 °C
N#CCCc1ccc2c(c1)-c1[nH]c3ccc([N+](=O)[O-])cc3c1CC(=O)N2	cell-free assay	0.5 µM	remaining signal	31%
FC(F)(F)c1ccc2c(c1)nc(-c1cccnc1)n2C1CC1	cell-free assay, competition with immobilised ligand	1 µM	remaining binding	100%
COc1cc2ncnc(Nc3ccc(Oc4ccccc4)cc3C)c2cc1OC	enzyme activity, inhibitor	1 µM	inhibition	98%
O=S(=O)(NC1CCC(c2cc(F)ccc2F)(S(=O)(=O)c2ccc(Cl)cc2)CC1)C(F)(F)F (stereo not shown)	cell-free assay, competition with immobilised ligand	1 µM	remaining binding	99%
Cc1ccc(NC(=O)c2ccc(C)c(C(F)(F)F)c2)cc1C#Cc1nn(C2CCC(O)CC2)c2ncnc(N)c12 (stereo not shown)	cell-free assay	10 µM	remaining signal	2%
Cc1sc(C(=O)NC2COC2)cc1-n1cc(NC(=O)Nc2c(F)cccc2Cl)cn1	enzyme activity, inhibitor	10 µM	remaining activity	80.2%
CNC(=O)c1cc(Oc2ccc(NC(=O)Nc3ccc(Cl)c(C(F)(F)F)c3)cc2)ccn1	enzyme activity, inhibitor	0.3 µM	inhibition	10%
CC(C)(O)c1cncc(-c2nc3ccc(F)cc3n2C2CC2)c1	cell-free assay, competition with immobilised ligand	1 µM	remaining binding	100%
Cc1ccc(C(=O)NCc2ccsc2)cc1C#Cc1cn(C(C)C)c2ncnc(N)c12	enzyme activity, inhibitor	1 µM	activity vs control	2%
CC(C)CC(=O)N1CCc2nc(-c3ccc(Br)cc3)nc(N(C)Cc3ccccc3)c2C1	cell-free assay, competition with immobilised ligand	0.1 µM	remaining binding	99%
CNC(=O)c1cc2c(Oc3ccc(NC(=O)C4(C(=O)Nc5ccc(F)cc5)CC4)cc3)ccnc2cc1OC	enzyme activity, inhibitor, radiometric	1 µM	inhibition	79%
CC/C(=N\NC(=O)NCc1cccc(O)c1)c1ccc(O)c(C)c1O	enzyme activity, inhibitor	0.1 µM	inhibition	1.1%
Cc1cnc(NC2CCOCC2)nc1-n1cnc(C(=O)NC(CN)c2cc(F)cc(Cl)c2)c1 (stereo not shown)	enzyme activity, inhibitor, radiometric	1 µM	remaining activity	97%
O=C(Nc1cccnn1)N1CC(C/C=C/c2cncc(Oc3ccc(C(F)(F)F)cn3)n2)C1	cell-free assay, competition with immobilised ligand	1 µM	remaining binding	100%
Cn1c2c(c3ccc(Cl)c(Cl)c31)C(C#N)C1(CCCC1)NC2=O (stereo not shown)	thermal stability, DSF	10 µM	ΔTm	-0.2 °C
CN(C)C(=O)Cn1cc(-c2nc(C3(c4ccc(-c5cnc(N)nc5)cc4)CC3)no2)cn1	cell-free assay, competition with immobilised ligand	1 µM	remaining binding	100%
CCN(CC)CCNC(=O)c1c(C)[nH]c(/C=C2\C(=O)Nc3ccc(F)cc32)c1C	enzyme activity, inhibitor	10 µM	inhibition	97%
